Results published in PubChem BioAssay.
Inconclusive results are not listed.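 Rule for the calls, unless noted: active = inhibition over a set limit, the all-compound mean plus 3 SD, in both replicate runs; inconclusive = over that limit in just one replicate run; inactive = at or under that limit in both runs.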

Experiments:
[1] = S. cerevisiae growth inhibition in permissive medium (OD615), pilot counter-assay for S. cerevisiae lifespan shortening project, permissive growth control (AID 705;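 active = growth inhibition above 25% in both replicates, a cutoff set 3 SD above the mean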); details: OD615, 24 h, at 10 µM, hits give high values
Method in brief: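 System: Engineered DeaD yeast | Buffer or medium: SC raffinose/galactose permissive medium | Incubation: Cells pre-grown 4 h, then 24 h compound exposure, 30 °C humidified | Measured by: Absorbance (optical density) at 615 nm | Read-out: Reduction in yeast growth (OD615)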

[2] = S. cerevisiae growth inhibition in restrictive medium, OD615, pilot screen, restrictive growth control, yeast lifespan reduction project (AID 706;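 active = growth inhibition above a set limit, 3 SD over mean compound inhibition, in both replicates, cut at about 43% in these data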;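 note: modified DeaD lifespan yeast strain shifted to restrictive glucose medium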); details: OD615, 48 h, at 10 µM, hits give high values
Method in brief: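 Material: modified S. cerevisiae; Medium: glucose-based CSMM-D restrictive medium; Compound dosing: one concentration, 10 µM final, 0.25% DMSO; Incubation: 48 h compound exposure at 30 °C; Measured by: OD615.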

[3] = doxorubicin toxicity protection in MRP-1 cells – H69AR cells, CellTiter-Glo, duplicate, MRP-1 activator project, pilot screen (AID 807;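 active = viability increase at or above a cutoff of the median across tested compounds plus 3 SD, cut at about 8.5% in these data, passing the limit was not always enough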;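 note: compound pretreatment 18-22 h then 72 h combined with doxorubicin; 0% = doxorubicin alone and 100% = vehicle without doxorubicin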); details: H69AR viability with doxorubicin, CellTiter-Glo luminescence; at 10 µM; hits give high values
[4] = viability of HCT116 without oncogenic beta-catenin – human colon tumor cells, pilot screen (AID 823;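 active = cell viability at or below a set limit in both duplicate runs, the limit being the all-compound median minus 4 SD, cut at about 23% in these data, passing the limit was not always enough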;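 note: 0% = wells killed by 20 µM Hyamine and 100% = untreated DMSO cell wells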); details: HCT116 beta-catenin knockout viability, CellTiter-Glo, 60 h; at 10 µM; hits give low values
[5] = viability of PTEN-null HCT116 cells – cell-based, HCT116 clonal line, CellTiter-Glo, pilot screen (AID 824;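 active = viability at or below 27.92% in each of two runs, the all-compound median minus 4 SD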;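 note: 0% = 20 µM Hyamine control and 100% = vehicle cell control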); details: HCT116 PTEN-deleted viability, 60 h, at 10 µM, hits give low values
[6] = RAM pathway blockade in budding yeast – dse1pr::URA3 reporter, 5-FOA selection, pilot screen (AID 869);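 note: 0% = DMSO wells with no growth and 100% = 10 µM 1-NA-PP1 with full growth; RAM network block rescues cells from 5-FOA so hits raise OD615 growth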; details: S. cerevisiae dse1pr::URA3 5-FOA growth, OD615, 2 d; at 10 µM; hits give high values; strain carries analog-sensitive mutant Cbk1 kinase
[7] = RAM signaling pathway blockade in yeast – S. cerevisiae, Pdr1DBD-CYC8 efflux-inhibited sensitized strain, primary screen (AID 1298;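 active = RAM network inhibition above 8.4% in each of two replicates, 3 SD over the compound average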;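 note: 0% = DMSO untreated cells without growth and 100% = 10 µM 1-NA-PP1 full growth; higher means more yeast growth rescued from 5-FOA killing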); details: S. cerevisiae cbk1-as DSE1-URA3 strain, 5-FOA growth OD615, 2 d; at 50 µM; hits give high values

CCc1nnc(NC(=O)C2CCCCC2)s1
inactive: growth inhibition [1] 5.8% | growth inhibition [2] 14.7% | viability increase [3] 1.12% | viability [4] 109% | viability [5] 106% | inhibition [6] 0.455% | RAM network inhibition [7] 1.04%

O=C(Cn1cnc2c(nnn2-c2ccccc2)c1=O)N1CCCc2ccccc21
inactive: growth inhibition [1] -10% | growth inhibition [2] -10.4% | viability increase [3] 0.06% | viability [4] 101% | viability [5] 101% | inhibition [6] 1.55% | RAM network inhibition [7] 5.32%

CC1CCCCC1NC(=O)c1ccc(CNc2c(N3CCCC3)c(=O)c2=O)cc1 (configuration not stated)
inactive: growth inhibition [1] -2.63% | growth inhibition [2] 8.32% | viability increase [3] -0.12% | viability [4] 96.7% | viability [5] 90.8% | inhibition [6] 1.01% | RAM network inhibition [7] 0.72%

C=CCSc1nnc2c(n1)OC(c1cccnc1)Nc1ccccc1-2 (configuration not stated)
inactive: growth inhibition [1] 8.11% | growth inhibition [2] 13.7% | viability increase [3] -2.34% | viability [4] 95.5% | viability [5] 88% | inhibition [6] 1.75% | RAM network inhibition [7] 1.38%

CCCCCn1c(=O)[nH]c2c(c1=O)CCC2
inactive: growth inhibition [1] 2.71% | growth inhibition [2] -0.545% | viability increase [3] 1.82% | viability [4] 101% | viability [5] 100% | inhibition [6] -0.56% | RAM network inhibition [7] 0.26%

CC1CCC(NC(=O)CC2Oc3ccccc3NC2=O)CC1 (configuration not stated)
inactive: growth inhibition [1] 6.36% | growth inhibition [2] 2.4% | viability increase [3] -0.98% | viability [4] 98.8% | viability [5] 97.8% | inhibition [6] 2.69% | RAM network inhibition [7] 5.77%

Cc1cc(Nc2cc(C)on2)n2ncnc2n1
inactive: growth inhibition [1] 2.33% | growth inhibition [2] -10% | viability increase [3] -1.14% | viability [4] 106% | viability [5] 99.8% | inhibition [6] 0.195% | RAM network inhibition [7] 2.24%

CC(=O)N1CCc2cc(C(=O)CN3CCN(c4cccc(Cl)c4)CC3)ccc21
inactive: growth inhibition [1] -11% | growth inhibition [2] -7.26% | viability increase [3] 0.32% | viability [4] 69.3% | viability [5] 76.8% | inhibition [6] 1.65% | RAM network inhibition [7] 3.12%

O=C(Nc1cnc2ccccc2c1)c1ccncc1
inactive: growth inhibition [1] -8.13% | growth inhibition [2] -8.73% | viability increase [3] -2.98% | viability [4] 99.7% | viability [5] 87.1% | inhibition [6] 2.08% | RAM network inhibition [7] 1.19%

COC(=O)c1ccc2c(c1)N(C)CCS2
inactive: growth inhibition [1] -7.72% | growth inhibition [2] -2.27% | viability increase [3] -0.04% | viability [4] 101% | viability [5] 93.9% | inhibition [6] 0.22% | RAM network inhibition [7] -0.26%

N#CCCN1CCN(S(=O)(=O)c2ccc(S(=O)(=O)NCC3CCCO3)cc2)CC1 (configuration not stated)
inactive: growth inhibition [1] -1.2% | growth inhibition [2] 5.28% | viability increase [3] 0.55% | viability [4] 105% | viability [5] 104% | inhibition [6] 0.51% | RAM network inhibition [7] -2.15%

CCOC(=O)c1cnc2ccc(Br)cc2c1NCC(C)O (configuration not stated)
inactive: growth inhibition [1] -11.9% | growth inhibition [2] -9.36% | viability increase [3] -4.28% | viability [4] 91.4% | viability [5] 89.2% | inhibition [6] 1.19% | RAM network inhibition [7] 2.79%

COc1ccc(OC)c(-c2nnc(NC(=O)C(C)Sc3nncn3C)s2)c1 (configuration not stated)
inactive: growth inhibition [1] -1.32% | growth inhibition [2] 23.7% | viability increase [3] -4.48% | viability [4] 106% | viability [5] 95.5% | inhibition [6] 0.65% | RAM network inhibition [7] 0.37%

CC(C)(C)c1ccc(-c2nnc3sc(-c4ccccn4)nn23)cc1
inactive: growth inhibition [1] -19.2% | growth inhibition [2] -24.6% | viability increase [3] 0.61% | viability [4] 100% | viability [5] 89.2% | inhibition [6] 2.01% | RAM network inhibition [7] 1.31%

CCN(CCNC(=O)C1CCCN(S(=O)(=O)c2cnc[nH]2)C1)c1ccccc1 (configuration not stated)
inactive: growth inhibition [1] -0.145% | growth inhibition [2] -6.85% | viability increase [3] -0.77% | viability [4] 106% | viability [5] 101% | inhibition [6] 0.775% | RAM network inhibition [7] 3.46%

COC(=O)C1=C(C)N(C)C(C)=C(C(=O)OC)C1c1ccsc1
inactive: growth inhibition [1] -6.88% | growth inhibition [2] -6.81% | viability increase [3] -2.96% | viability [4] 91.4% | viability [5] 87.8% | inhibition [6] 1.99% | RAM network inhibition [7] 2.51%

O=C(c1ccccc1)C(Sc1ncn[nH]1)c1ccccc1 (configuration not stated)
inactive: growth inhibition [1] -8.75% | growth inhibition [2] 0.305% | viability increase [3] 5.4% | viability [4] 92.5% | viability [5] 85.7% | inhibition [6] 1.1% | RAM network inhibition [7] 2.92%

Cc1ccc2oc(=O)c3cnn(CC(=O)NC4CCN(Cc5ccccc5)CC4)c3c2c1
inactive: growth inhibition [1] -4.11% | growth inhibition [2] 0.24% | viability increase [3] -3.78% | viability [4] 88.3% | viability [5] 92% | inhibition [6] 1.77% | RAM network inhibition [7] 0.57%

O=C(CSc1nnc(-c2cccs2)o1)N1CCCCC1
inactive: growth inhibition [1] -2.25% | growth inhibition [2] 11.9% | viability increase [3] 2.11% | viability [4] 104% | viability [5] 115% | inhibition [6] 1.31% | RAM network inhibition [7] 1.38%

Nc1nc2n(n1)C(c1ccc(Cl)cc1)CC(c1ccc(F)cc1)N2 (configuration not stated)
inactive: growth inhibition [1] -3.33% | growth inhibition [2] 13% | viability increase [3] 5.31% | viability [4] 92.5% | viability [5] 80.8% | inhibition [6] 0.43% | RAM network inhibition [7] 5.91%

CCc1nnc(NC(=O)CSc2nnc(Cc3cccn3C)n2C)s1
inactive: growth inhibition [1] 5.43% | growth inhibition [2] 30.4% | viability increase [3] -1.23% | viability [4] 100% | viability [5] 96% | inhibition [6] 0.7% | RAM network inhibition [7] 1.19%

CC1(C(=O)NCc2cccnc2)CCC(=O)N1Cc1cccs1 (configuration not stated)
inactive: growth inhibition [1] -2.29% | growth inhibition [2] -1.24% | viability increase [3] 0.38% | viability [4] 108% | viability [5] 102% | inhibition [6] 0% | RAM network inhibition [7] 3.95%

Cc1ccc(-c2c(C(=O)N3CCOCC3)oc(=O)c3ccccc23)cc1
inactive: growth inhibition [1] -9.96% | growth inhibition [2] -6.92% | viability increase [3] -0.03% | viability [4] 95.6% | viability [5] 103% | inhibition [6] 1.33% | RAM network inhibition [7] 1.2%

CCN1CCN(CCNC(=O)c2ccc(CS(=O)(=O)c3c(Cl)cccc3Cl)o2)CC1
inactive: growth inhibition [1] 5.83% | growth inhibition [2] 6.53% | viability increase [3] -1.94% | viability [4] 110% | viability [5] 103% | inhibition [6] 2.98% | RAM network inhibition [7] 1.59%

Cc1ccc(CNC(=O)CCCNS(=O)(=O)c2cccc3nonc23)cc1
inactive: growth inhibition [1] -4.66% | growth inhibition [2] 0.525% | viability increase [3] -1.25% | viability [4] 101% | viability [5] 101% | inhibition [6] -0.185% | RAM network inhibition [7] 3%

O=C(Nc1ccc(Cl)cc1)C1CC2CCCC(C1)C2=O (configuration not stated)
inactive: growth inhibition [1] -7.49% | growth inhibition [2] -3.51% | viability increase [3] 0.77% | viability [4] 97.2% | viability [5] 99.2% | inhibition [6] 0.77% | RAM network inhibition [7] 4.61%

CC(=O)Nc1sc(C)c(C)c1CN1CCN(S(=O)(=O)c2ccccc2)CC1
inactive: growth inhibition [1] -1.31% | growth inhibition [2] -23.5% | viability increase [3] -2.28% | viability [4] 88.5% | viability [5] 85% | inhibition [6] -0.365% | RAM network inhibition [7] 1.74%

COc1ccc(OC)c(Nc2cc(C)nc3nc(C)nn23)c1
inactive: growth inhibition [1] 0.505% | growth inhibition [2] -0.375% | viability increase [3] -5.35% | viability [4] 65.5% | viability [5] 57.4% | inhibition [6] 1.67% | RAM network inhibition [7] 5.24%

O=C(Nc1c(C(=O)N2CCCC2)cnn1-c1ccccc1)c1cccc(F)c1
inactive: growth inhibition [1] -7.52% | growth inhibition [2] -1.27% | viability increase [3] -0.46% | viability [4] 96.7% | viability [5] 98.9% | inhibition [6] 0.475% | RAM network inhibition [7] 1.02%

O=C(O)CCCCCN1C(=O)c2ccc(C(=O)O)cc2C1=O
inactive: growth inhibition [1] -14.4% | growth inhibition [2] -10.8% | viability increase [3] 1.08% | viability [4] 103% | viability [5] 105% | inhibition [6] 1.88% | RAM network inhibition [7] 6.72%

CCN(C(=O)CSc1nnnn1-c1cc(C)ccc1OC)C1CCS(=O)(=O)C1 (configuration not stated)
inactive: growth inhibition [1] -6.25% | growth inhibition [2] 4.34% | viability increase [3] -1.65% | viability [4] 99% | viability [5] 94.6% | inhibition [6] 1.56% | RAM network inhibition [7] -1.67%

CC1(C)CCCC2=C1CC1C(=O)N(Cc3cccnc3)C(=O)C1C2 (configuration not stated)
inactive: growth inhibition [1] -6.32% | growth inhibition [2] -10.3% | viability increase [3] -0.2% | viability [4] 82.2% | viability [5] 86.7% | inhibition [6] 1.11% | RAM network inhibition [7] 4.53%

COCCOC(=O)c1c(C)oc2ccc(OCC=C(C)C)cc12
inactive: growth inhibition [1] -0.275% | growth inhibition [2] -6.21% | viability increase [3] 3.27% | viability [4] 97.8% | viability [5] 95% | inhibition [6] 0.175% | RAM network inhibition [7] 4.81%

C=CCSC1=N/C(=C\c2ccc(C)o2)C(=O)S1
inactive: growth inhibition [1] -9.79% | growth inhibition [2] -6.84% | viability increase [3] -3.69% | viability [4] 101% | viability [5] 98.6% | inhibition [6] 1.58% | RAM network inhibition [7] 2.06%

CC(C)OC(=O)C1C2C=CC3(CN(C(C)c4ccc(Br)cc4)C(=O)C13)O2 (configuration not stated)
inactive: growth inhibition [1] -19.3% | growth inhibition [2] -19.3% | viability increase [3] -2.07% | viability [4] 96.8% | viability [5] 94.1% | inhibition [6] 0.395% | RAM network inhibition [7] 6.84%

CC(=O)NCc1nc2ccccc2n1Cc1ccccc1C
inactive: growth inhibition [1] 2.5% | growth inhibition [2] -3.57% | viability increase [3] -2.27% | viability [4] 101% | viability [5] 95.7% | inhibition [6] 1.05% | RAM network inhibition [7] 2.57%
